# Screening data: PubChem, The Scripps Research Institute Molecular Screening Center
# TAAR1 antagonist: antagonists of human TAAR1. CHO RD-HGA16 TAAR1, Fluo-8 calcium fluorescence, antagonist. 1.5% of 360,000 active. AID 624466. inhibition, % at 3 µM;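 active means inhibition above a per-plate cutoff, the mean inhibition of test compounds on that plate plus 3 SD, cut at about 49% in these data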;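 further: 0% = DMSO plus EC80 beta-PEA response and 100% = DMSO alone without agonist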
# Target sequence (Q96RJ0 whole entry, looked up): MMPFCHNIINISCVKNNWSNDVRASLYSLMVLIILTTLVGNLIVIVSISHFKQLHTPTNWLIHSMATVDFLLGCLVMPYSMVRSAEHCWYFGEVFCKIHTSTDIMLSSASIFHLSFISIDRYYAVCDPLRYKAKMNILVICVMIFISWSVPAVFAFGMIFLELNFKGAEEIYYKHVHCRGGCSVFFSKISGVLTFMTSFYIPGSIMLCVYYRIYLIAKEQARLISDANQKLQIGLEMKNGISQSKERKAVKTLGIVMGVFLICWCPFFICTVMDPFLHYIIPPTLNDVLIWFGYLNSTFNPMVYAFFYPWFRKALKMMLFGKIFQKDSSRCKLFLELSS
#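 Assay system: CHO-derived RD-HGA16 cells stably expressing human TAAR1 plus Gα16. Timing: 140 s kinetic read after compound, 140 s after agonist. Technique: kinetic Fluo-8 calcium fluorescence measurement. Measure: % inhibition of agonist calcium response.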
# OX1R antag-1: antagonists of human orexin 1 receptor (OX1R) | inhibition, % at 6.6 µM | 1.8% of 330,000 active | OX1R-expressing cells, FRET antagonist read-out; in the data active means inhibition mostly above about 38%, no sharp cut-off; inactive means mostly below about 40%;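 further: 0% = agonist challenge alone and 100% = reference antagonist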
# TAAR1 agonist: human TAAR1 agonism; AID 624467; Q96RJ0; 0.99% of 360,000 active; CHO RD-HGA16 TAAR1, Fluo-8 calcium fluorescence; vehicle wells 0%, saturating PEA agonist 100%; activation, % at 3 µM;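 active means activation above the mean activation of all test compounds in the run plus 3 SD, cut at about 38% in these data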
#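 Test system: RD-HGA16 (CHO) cells co-expressing Gα16 and hTAAR1; dosing: one-point dosing at 3 µM (nominal); timing: 17-24 h seeding, 75 min 37 °C dye, 30 min RT; signal: kinetic Fluo-8 calcium fluorescence; read-out basis: % activation relative to PEA EC100 response; controls: DMSO and PEA EC100; replicates: n 1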
# OX1R antag-2: human HCRTR1 antagonism; O43613; CHO/OX1R cells, Fluo-8 calcium fluorescence, orexin A; inhibition, % at 5 µM; 0.43% of 330,000 active; AID 434989;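 active means inhibition above its plate's threshold, mean inhibition of all tested compounds on the plate plus 3 SD, cut at about 37% in these data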;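 further: 0% = orexin A challenge wells and 100% = SB-334867-A antagonist wells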
# CHO parental Ca: counter-screen for OX1R antagonists: effect in parental CHO cells | parental CHO-K1, ATP-induced calcium, Fluo-8 fluorescence | inhibition, % at 5.6 µM | 0.63% of 330,000 active | AID 463079;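 active means inhibition above that plate's mean sample inhibition plus 3 SD, cut at about 26% in these data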;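 further: 0% = ATP-challenged DMSO wells and 100% = DMSO wells without ATP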
#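 Material: Parental CHO cells | Reagent: ATP | Compound dosing: Single nominal dose of 5.6 µM per compound | Detection: Intracellular calcium via Fluo-8 no-wash fluorescent dye | Read-out: % inhibition of ATP-induced calcium mobilization | Benchmarks: Low control ATP plus DMSO, high control DMSO only | Replicates: Singlicate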
# The depositor's hits bear a star; . = no result given. Compounds with a hit are over-represented: about 3.9% of the library has one in this group of screens.
SMILES,TAAR1 antagonist,OX1R antag-1,TAAR1 agonist,OX1R antag-2,CHO parental Ca
CC(=O)NC1=C(N(C)C2CCS(=O)(=O)C2)C(=O)c2ccccc2C1=O (stereo not given),-3.5,70.4*,0.7,-9.5,-7.7
O=C(CCCN1C(=O)/C(=C/c2ccc3c(c2)OCO3)SC1=S)Nc1cccc(C(=O)O)c1,-14.0,54.3*,2.8,6.7,-16.9
COc1ccc(NC(=O)/C=C/c2cc(Br)ccc2OC)cc1,11.8,83.0*,0.6,36.2,-22.2
O=C1OC(c2ccccc2)(c2ccc3cc(O)ccc3c2)c2ccccc21 (stereo not given),7.3,.,2.7,.,.
CC1CC(C)CN(C(=O)c2cccc(S(=O)(=O)N3c4ccccc4CC3C)c2)C1 (stereo not given),-3.4,.,10.6,.,.
COC(=O)[C@]12CCCCC=C1N(Cc1cccc3ccccc13)C(=O)[C@H](CC(=O)NCC1CCCCC1)C2,37.9,.,-1.5,.,.
CN(C)C(=O)c1cccc(-c2cccc(-c3nc(C(=O)NCc4ccccc4)cc4c3[C@@H](CCO)N(S(=O)C(C)(C)C)C4)c2)c1 (stereo not given in full),61.3*,.,9.4,.,.
CN1C(=S)N(c2cccnc2)C(=O)/C1=C\c1ccc(C(C)(C)C)cc1,5.2,23.3,8.2,12.2,-15.7
Cc1cccc(NC(=O)CCNS(=O)(=O)c2cccc3nsnc23)c1,2.4,38.0,1.4,-31.8,-8.6
CC1CCN(CCCOc2ccc(Br)cc2Cl)CC1,1.6,8.8,39.1*,-21.4,-11.9
CCOC(=O)/C(=C/C=C1\Sc2ccccc2N1CC)C(C)=O,.,40.5,.,29.9,28.1*
COc1ccccc1NC(=O)COC(=O)c1c[nH]c2ccccc12,49.5*,22.7,7.9,26.8,-11.5
O=C(NNC(=O)c1ccccc1OCc1ccccc1)c1ccccc1F,7.1,-4.9,4.5,-25.5,-12.6
COCCOC(=O)c1c(C)n(C)c2ccc(OC(=O)c3c(OC)cccc3OC)cc12,49.0*,29.1,17.6,-18.4,-4.1
O=c1ccn([C@@H]2O[C@H](CNCc3ccccc3OCc3ccc(Cl)cc3Cl)[C@@H](O)[C@H]2O)c(=O)[nH]1,-7.7,.,0.2,.,.
N#Cc1cc([N+](=O)[O-])ccc1NC(=O)COC(=O)CN1C(=O)C2CCCCC2C1=O (stereo not given),7.1,43.5*,2.4,-21.9,-16.5
CSc1ccc(S(=O)(=O)Nc2ccc(F)cc2)cc1,22.6,14.0,38.9*,15.8,-3.0
COc1ccc(C(=O)O/N=C(\N)c2ccc(OC)c(OC)c2)c(OC)c1,.,62.7*,.,8.2,-5.8
CN(C)C(CNc1ccc(S(C)(=O)=O)cc1[N+](=O)[O-])Cc1ccccc1 (stereo not given),-1.4,42.9*,6.8,-20.4,-21.1
O=C(COc1ccccc1/C=C1\SC(=S)NC1=O)Nc1ccc(F)cc1,41.3,57.2*,-0.7,16.8,10.9
COc1ccc(-n2c(C)cc(C(=O)COC(=O)c3ccc(O)cc3O)c2C)cc1,26.3,18.1,-0.6,44.9*,33.5*
Cc1cc(C)n(-c2nc(Nc3ccccc3)nc(-n3nc(C)cc3C)n2)n1,7.6,5.5,6.3,-10.5,-15.8
COc1ccc(S(=O)(=O)Nc2ccc(O)c3ccccc23)cc1,14.5,42.9*,7.0,-14.7,-9.5
Cc1cc(C(=O)COC(=O)c2ccc(O)cc2O)c(C)n1-c1ccc(OC(F)F)cc1,45.9,.,0.5,.,.
Nc1nnc(Sc2ccc(Cl)cc2[N+](=O)[O-])s1,-5.3,11.0,8.2,-11.1,-7.8
SMILES,TAAR1 antagonist,OX1R antag-1,TAAR1 agonist,OX1R antag-2,CHO parental Ca
CC(C)C[C@H]1CN=C(Nc2ccccc2)N1CCCCc1ccccc1,-4.4,5.0,42.4*,-13.0,-15.2
CCn1c(SCC(=O)N(C)CC(=O)Nc2ccc(F)c(F)c2F)nnc1-c1ccco1,-30.1,19.6,2.7,-18.8,-12.7
O=S(=O)(Nc1c(O)ccc2ccccc12)c1ccccc1,-27.2,64.3*,0.4,5.9,-26.5
CS(=O)(=O)c1sc(C#N)c2c1C(=O)CC(c1ccccc1)C2 (stereo not given),72.6*,46.1*,3.8,92.3*,53.3*
COc1cccc(CNCC(O)COc2ccc(C(=O)c3ccccc3)cc2)c1 (stereo not given),14.4,3.8,22.7,-26.4,-22.4
CC(C)(C)NC(=O)C(=O)NNC(=O)c1cccc(F)c1,0.8,2.5,9.7,-15.8,10.2
COC(=O)CN1C(=O)[C@H]2[C@@H](/C=C/c3ccccc3)N3C(=O)CN(Cc4ccc(-c5ccccc5)cc4)C(=O)[C@@]3(C)[C@H]2C1=O,-5.8,3.1,0.2,-42.2,-32.9
NC(=O)c1c(NC(=O)c2ccc([N+](=O)[O-])o2)sc2c1CCCC2,-17.6,12.6,-1.6,1.1,0.9
COc1ccc(N=C2C(=O)N3CCCc4cccc2c43)cc1,-26.0,65.7*,6.2,-14.7,-11.0
COc1ccc2[nH]c(=O)c(CN(Cc3cccs3)S(=O)(=O)c3cccc4nsnc34)cc2c1,52.8*,12.6,21.2,-23.3,-13.7
Cc1ccc(C)c(CC(=O)N2CCCC(c3cc(C(=O)Nc4ccccc4Cl)no3)C2)c1 (stereo not given),-6.7,.,-1.3,.,.
COC(=O)[C@]12CCCCC=C1N(CCc1ccc(OC)c(OC)c1)C(=O)[C@H](CC(=O)NCCCCc1ccccc1)C2,45.0,.,10.5,.,.
O=C(Nc1ccc(Cl)cc1)C1Cc2c(-c3cccc(F)c3)ccnc2O1 (stereo not given),4.6,.,2.0,.,.
CC(C)(C(=O)N1CCC1(C)C(=O)NS(=O)(=O)c1cccc(Cl)c1)c1ccccc1 (stereo not given),1.3,.,1.9,.,.
COCC(C)n1c(SCC(=O)N2CCc3ccccc3C2)nc2ccccc2c1=O (stereo not given),-9.3,69.5*,-0.5,-24.6,-21.3
O=C(Nc1ccc(-n2nncc2-c2ccco2)cc1)c1cc2ccccc2oc1=O,.,10.4,.,-12.7,54.2*
O=C(CCCOc1ccc(Br)cc1)Nc1ccc(S(=O)(=O)N2CCOCC2)cc1,42.8,14.3,16.4,27.1,34.6*
Cc1ccnn1CC(=O)N/N=C/c1ccc([N+](=O)[O-])s1,-1.3,51.2*,2.5,-18.1,-13.4
COc1ccccc1N=NNc1ccccc1OC,2.8,.,-1.8,.,.
Cc1cc(NC(=O)CN2CCCC2c2nc3ccccc3s2)no1 (stereo not given),1.9,23.2,6.3,-31.8,-17.7
O=C(Nc1ccc(Br)cn1)c1ccc(Br)s1,-14.8,38.5,8.2,-44.8,-23.7
COc1ccc(C(CNC(=O)c2cccc(N(C)C)c2)N2CCCC2)cc1 (stereo not given),-6.7,11.6,-0.7,-26.2,-14.7
O=C(CSc1ccc(-c2cccc([N+](=O)[O-])c2)nn1)N1CCCC1,-24.1,71.8*,0.1,-15.6,-14.9
